# Key:
# [1] = test system: HepG2; test: Antiproliferative activity against human HepG2 cells assessed as reduction in cell growth; type: functional, cell-based
# [2] = test system: PC-3; test: Antiproliferative activity against human PC3 cells assessed as reduction in cell growth; type: functional, cell-based
# [3] = test system: MCF7; test: Antiproliferative activity against human MCF7 cells assessed as reduction in cell growth; type: functional, cell-based
# [4] = test system: HeLa; test: Antiproliferative activity against human HeLa cells assessed as reduction in cell growth; type: functional, cell-based
# [5] = Inhibition of quorum sensing in Chromobacterium violaceum ATCC 12472 assessed as inhibition zone at 5 mg/ml incubated for 48 hrs by well diffusion method; type: functional; conditions: read-out: IZ
# How it was run: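 Chromobacterium violaceum ATCC 12472 grown in LB broth at 28 °C, 48 h. 50 μL inoculated into 5 ml soft LB agar and overlaid on LB agar plates. Wells received 100 μL compound in DMSO (5 mg/ml); DMSO as negative control. 28 °C, 48 h. Growth-inhibition radius r1 and pigment-plus-growth radius r2 measured; QS inhibition = r2 − r1 (mm).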
# [6] = test system: Candida albicans; test: Antifungal activity against Candida albicans CS35 assessed as reduction in fungal growth incubated for 18 hrs by two-fold serial dilution method; type: functional
# How it was run: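 Broth microdilution per CLSI M27-A3/M38-A2. Selection: compounds active in agar diffusion. Twofold (1:1) dilutions in 0.1 ml yeast peptone dextrose medium; fluconazole as positive control.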
# [7] = test system: MCF7; test: Induction of apoptosis in human MCF7 cells assessed as late apoptotic cells at […] incubated for 24 hrs by Annexin V-FITC and propidium iodide staining based flow cytometry analysis (reference value: 0.15 %); type: functional; set-up: dose or concentration left out as unconfirmed
# [8] = test system: MCF7; test: Induction of cell cycle arrest in human MCF7 cells assessed as accumulation at S phase at […] incubated for 24 hrs by propidium iodide staining based flow cytometry analysis (reference value: 36.26 %); type: functional; set-up: dose or concentration left out as unconfirmed
# [9] = Safety index, ratio of IC50 for cytotoxicity against human WI-38 cells to IC50 for antiproliferative activity against human MCF7 cells; type: toxicity, cell-based; conditions: WI-38 cells versus MCF7 cells
# [10] = Safety index, ratio of IC50 for cytotoxicity against human WI-38 cells to IC50 for antiproliferative activity against human HepG2 cells; type: toxicity, cell-based; conditions: WI-38 cells versus HepG2 cells
# [11] = test system: MCF7; test: Induction of cell cycle arrest in human MCF7 cells assessed as accumulation at G2/M phase at […] incubated for 24 hrs by propidium iodide staining based flow cytometry analysis (reference value: 9.85 %); type: functional; set-up: dose or concentration left out as unconfirmed
# [12] = test system: MCF7; test: Induction of cell cycle arrest in human MCF7 cells assessed as accumulation at G0-G1 phase at […] incubated for 24 hrs by propidium iodide staining based flow cytometry analysis (reference value: 53.89 %); type: functional; set-up: dose or concentration left out as unconfirmed
# [13] = test system: MCF7; test: Induction of apoptosis in human MCF7 cells assessed as accumulation at preG1 phase at […] incubated for 24 hrs by propidium iodide staining based flow cytometry analysis (reference value: 1.78 %); type: functional; set-up: dose or concentration left out as unconfirmed
# [14] = Safety index, ratio of IC50 for cytotoxicity against human WI-38 cells to IC50 for antiproliferative activity against human PC-3 cells; type: toxicity, cell-based; conditions: WI-38 cells versus PC-3 cells
# [15] = target: Phosphatidylinositol 4,5-bisphosphate 3-kinase catalytic subunit alpha isoform (Homo sapiens, UniProt P42336); test: Inhibition of human PI3Kalpha by ELISA
# How it was run: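 Human PI3Kα activity measured by ELISA in wells coated with a PI3K-specific antibody. Standard or test compound was added at room temperature and absorbance read. A log–log standard curve related absorbance to standard concentration. Percent inhibition was calculated against control, and IC50 was obtained from concentration/inhibition curves.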
# [16] = test system: WI-38; test: Cytotoxicity against human WI38 cells by MTT assay; type: cell-based
# [17] = test system: MCF7; test: Induction of apoptosis in human MCF7 cells assessed as early apoptotic cells at […] incubated for 24 hrs by Annexin V-FITC and propidium iodide staining based flow cytometry analysis (reference value: 0.42 %); type: functional; set-up: dose or concentration left out as unconfirmed
# [18] = test system: MCF7; test: Induction of apoptosis in human MCF7 cells assessed as necrotic cells at […] incubated for 24 hrs by Annexin V-FITC and propidium iodide staining based flow cytometry analysis (reference value: 1.21 %); type: functional; set-up: dose or concentration left out as unconfirmed
# [19] = Safety index, ratio of IC50 for cytotoxicity against human WI-38 cells to IC50 for antiproliferative activity against human HeLa cells; type: toxicity, cell-based; conditions: WI-38 cells versus HeLa cells
# [20] = test system: Staphylococcus aureus; test: Antibacterial activity against Staphylococcus aureus ATCC 29213 assessed as reduction in bacterial growth incubated for 18 hrs by two-fold serial dilution method; type: functional
# How it was run: (§1)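 Broth microdilution per CLSI 2015. Selection: compounds active in agar diffusion. Twofold (1:1) dilutions in 0.1 ml MH broth; inoculum 5 × 10^6 CFU/ml diluted suspension. Ampicillin/clavulanic acid as positive control.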
# [21] = test system: Candida albicans; test: Antifungal activity against Candida albicans CS35 assessed as diameter of zone inhibition at 5 mg/ml incubated for 24 hrs by agar plate diffusion method; type: functional; conditions: read-out: DIZ
# How it was run: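 Cup diffusion using Sabouraud's medium for C. albicans. 100 μL compound in DMSO (5 mg/mL) per well, DMSO as negative control, fluconazole as reference. 37 °C, 24 h; inhibition zone diameter in mm.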
# [22] = test system: Bacillus cereus; test: Antibacterial activity against Bacillus cereus UW85 assessed as diameter of zone inhibition at 5 mg/ml incubated for 24 hrs by agar plate diffusion method; type: functional; conditions: read-out: DIZ
# How it was run: (§2)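 Cup (well) agar diffusion in Mueller Hinton agar. Overnight MH broth culture diluted to 0.5 McFarland; 20 μL mixed into MH agar at 50 °C, poured into 9-cm plates. Wells cut with a cork borer and filled with 100 μL compound in DMSO (final 5 mg/mL). DMSO as negative control, ampicillin/clavulanic acid as reference. 37 °C, 24 h; inhibition zone diameter in mm.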
# [23] = test system: Bacillus cereus; test: Antibacterial activity against Bacillus cereus UW85 assessed as reduction in bacterial growth incubated for 18 hrs by two-fold serial dilution method; type: functional; how it was run: as §1
# [24] = test system: Staphylococcus aureus; test: Antibacterial activity against Staphylococcus aureus ATCC 29213 assessed as diameter of zone inhibition at 5 mg/ml incubated for 24 hrs by agar plate diffusion method; type: functional; conditions: read-out: DIZ; how it was run: as §2
# [25] = test system: Escherichia coli; test: Antibacterial activity against Escherichia coli ATCC 12435 assessed as diameter of zone inhibition at 5 mg/ml incubated for 24 hrs by agar plate diffusion method; type: functional; conditions: read-out: DIZ; how it was run: as §2
# [26] = test system: Pseudomonas aeruginosa; test: Antibacterial activity against Pseudomonas aeruginosa PAO1 assessed as reduction in bacterial growth incubated for 18 hrs by two-fold serial dilution method; type: functional; how it was run: as §1
# [27] = test system: Pseudomonas aeruginosa; test: Antibacterial activity against Pseudomonas aeruginosa PAO1 assessed as diameter of zone inhibition at 5 mg/ml incubated for 24 hrs by agar plate diffusion method; type: functional; conditions: read-out: DIZ; how it was run: as §2
# Sequence of Phosphatidylinositol 4,5-bisphosphate 3-kinase catalytic subunit alpha isoform (P42336 whole entry, canonical isoform): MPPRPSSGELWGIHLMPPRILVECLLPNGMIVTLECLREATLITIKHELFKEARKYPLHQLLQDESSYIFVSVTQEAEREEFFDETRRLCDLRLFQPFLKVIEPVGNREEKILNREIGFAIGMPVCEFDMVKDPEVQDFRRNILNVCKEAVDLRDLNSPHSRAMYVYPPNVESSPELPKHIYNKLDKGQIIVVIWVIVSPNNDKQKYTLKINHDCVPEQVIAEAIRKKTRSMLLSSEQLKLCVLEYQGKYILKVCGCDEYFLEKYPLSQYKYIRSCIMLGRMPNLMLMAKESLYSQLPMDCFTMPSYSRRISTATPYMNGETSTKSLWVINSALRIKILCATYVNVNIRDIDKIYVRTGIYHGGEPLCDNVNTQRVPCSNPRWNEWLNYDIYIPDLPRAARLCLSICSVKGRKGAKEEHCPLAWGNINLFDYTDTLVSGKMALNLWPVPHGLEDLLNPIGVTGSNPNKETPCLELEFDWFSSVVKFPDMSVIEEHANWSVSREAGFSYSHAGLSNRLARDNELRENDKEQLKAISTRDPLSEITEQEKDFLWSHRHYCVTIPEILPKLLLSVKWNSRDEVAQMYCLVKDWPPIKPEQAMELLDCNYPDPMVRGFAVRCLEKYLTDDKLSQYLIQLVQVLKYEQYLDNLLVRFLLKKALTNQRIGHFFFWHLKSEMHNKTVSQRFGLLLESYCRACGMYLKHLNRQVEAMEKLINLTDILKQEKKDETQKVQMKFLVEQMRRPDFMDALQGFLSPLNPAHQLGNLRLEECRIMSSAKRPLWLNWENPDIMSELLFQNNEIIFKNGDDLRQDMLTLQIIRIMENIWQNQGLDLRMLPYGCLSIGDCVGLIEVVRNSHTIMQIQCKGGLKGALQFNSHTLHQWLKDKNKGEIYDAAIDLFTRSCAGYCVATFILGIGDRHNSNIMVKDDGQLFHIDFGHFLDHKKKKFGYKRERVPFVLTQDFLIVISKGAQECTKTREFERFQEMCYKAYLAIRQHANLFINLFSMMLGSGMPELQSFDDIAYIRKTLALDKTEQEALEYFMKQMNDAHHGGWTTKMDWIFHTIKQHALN
compound,measurement,setting,value
C/C(=N\Nc1nc(-c2ccc(Cl)cc2)cs1)c1cc2ccccc2o1,IC50,[1],23.2 µM
same,IC50,[2],38.1 µM
same,IC50,[3],29.9 µM
same,IC50,[4],26.6 µM
CN(C)/C=C/C(=O)c1cc2ccccc2o1,zone of inhibition at 5000 µg/mL,[5],5 mm
same,MIC,[6],256 µg/mL
CCOC(=O)Cc1csc(N/N=C(\C)c2cc3ccccc3o2)n1,Activity,[7],8.1%
same,IC50,[2],13.1 µM
same,Activity,[8],33.71%
same,zone of inhibition at 5000 µg/mL,[5],3 mm
same,selectivity ratio,[9],5.61
same,selectivity ratio,[10],4.75
same,Activity,[11],22.34%
same,IC50,[3],6.55 µM
same,Activity,[12],43.95%
same,Activity,[13],17.66%
same,selectivity ratio,[14],2.8
same,IC50,[15],7.8 µM
same,IC50,[16],36.8 µM
same,Activity,[17],3.27%
same,Activity,[18],6.29%
same,selectivity ratio,[19],3.97
same,IC50,[4],9.26 µM
C/C(=N\Nc1nc(C)cs1)c1cc2ccccc2o1,MIC,[20],64 µg/mL
same,IC50,[1],4 µM
same,IC50,[2],8.99 µM
same,zone of inhibition at 5000 µg/mL,[21],10 mm
same,zone of inhibition at 5000 µg/mL,[5],7 mm
same,selectivity ratio,[9],9.06
same,zone of inhibition at 5000 µg/mL,[22],11 mm
same,selectivity ratio,[10],11.1
same,IC50,[3],4.89 µM
same,selectivity ratio,[14],4.93
same,IC50,[15],20.5 µM
same,IC50,[16],44.3 µM
same,MIC,[23],128 µg/mL
same,MIC,[6],128 µg/mL
same,selectivity ratio,[19],4.94
CN1CCN(C(=S)Cc2cc3ccccc3o2)CC1,IC50,[1],64.5 µM
same,IC50,[2],83.8 µM
same,IC50,[3],73.5 µM
CC1(C)S[C@@H]2[C@H](NC(=O)[C@H](N)c3ccccc3)C(=O)N2[C@H]1C(=O)O [AMPICILLIN],MIC,[20],128 µg/mL
same,zone of inhibition at 5000 µg/mL,[22],10 mm
same,zone of inhibition at 5000 µg/mL,[24],6 mm
same,zone of inhibition at 5000 µg/mL,[25],10 mm
same,MIC,[26],> 5000 µg/mL
same,MIC,[23],128 µg/mL
OC(Cn1cncn1)(Cn1cncn1)c1ccc(F)cc1F [FLUCONAZOLE],zone of inhibition at 5000 µg/mL,[21],8 mm
same,MIC,[6],256 µg/mL
O=CC(/N=N/c1ccc(Cl)cc1)=C(\O)c1cc2ccccc2o1,MIC,[20],128 µg/mL
same,IC50,[1],37.3 µM
same,IC50,[2],51.8 µM
same,zone of inhibition at 5000 µg/mL,[22],6 mm
same,zone of inhibition at 5000 µg/mL,[24],9 mm
same,MIC,[23],256 µg/mL
same,IC50,[4],38.2 µM
Cc1ccc(/N=N/C(C=O)=C(/O)c2cc3ccccc3o2)cc1,MIC,[20],128 µg/mL
same,IC50,[1],46.8 µM
same,IC50,[2],62 µM
same,zone of inhibition at 5000 µg/mL,[24],6 mm
same,IC50,[3],58.6 µM
same,zone of inhibition at 5000 µg/mL,[27],10 mm
same,MIC,[26],512 µg/mL
same,MIC,[23],256 µg/mL
COc1ccc(-c2csc(N/N=C(\C)c3cc4ccccc4o3)n2)cc1,IC50,[1],15.7 µM
same,IC50,[2],28.9 µM
same,zone of inhibition at 5000 µg/mL,[5],3 mm
same,IC50,[3],18.9 µM
same,IC50,[4],18.7 µM
C/C(=N\Nc1nc(-c2ccc(Br)cc2)cs1)c1cc2ccccc2o1,IC50,[1],27.7 µM
same,IC50,[2],45.2 µM
same,IC50,[3],33.2 µM
same,IC50,[4],32.7 µM
C/C(=N\Nc1nc(-c2ccccc2)cs1)c1cc2ccccc2o1,Activity,[7],14.65%
same,IC50,[1],10.3 µM
same,IC50,[2],16.7 µM
same,Activity,[8],29.57%
same,selectivity ratio,[9],4.91
same,selectivity ratio,[10],4.04
same,Activity,[11],30.82%
same,IC50,[3],8.49 µM
same,Activity,[12],39.61%
same,Activity,[13],29.93%
same,selectivity ratio,[14],2.49
same,IC50,[15],4.1 µM
same,IC50,[16],41.7 µM
same,Activity,[17],5.92%
same,Activity,[18],9.36%
same,selectivity ratio,[19],3.56
same,IC50,[4],11.7 µM
COc1ccc(/N=N/C(C=O)=C(/O)c2cc3ccccc3o2)cc1,MIC,[20],128 µg/mL
same,IC50,[1],42.1 µM
same,IC50,[2],56.3 µM
same,zone of inhibition at 5000 µg/mL,[22],5 mm
same,zone of inhibition at 5000 µg/mL,[24],7 mm
same,MIC,[23],265 µg/mL
C/C(=N\Nc1nc(-c2cc3ccccc3o2)cs1)c1cc2ccccc2o1,IC50,[1],21.2 µM
same,IC50,[2],34.2 µM
same,zone of inhibition at 5000 µg/mL,[5],2 mm
same,IC50,[3],25.6 µM
same,IC50,[4],24.1 µM
C/C(=N\Nc1nc(-c2ccc(C)cc2)cs1)c1cc2ccccc2o1,IC50,[1],14.1 µM
same,IC50,[2],21.4 µM
same,IC50,[3],11.1 µM
same,IC50,[4],14.3 µM
O=CC(/N=N/c1ccc([N+](=O)[O-])cc1)=C(\O)c1cc2ccccc2o1,MIC,[20],8 µg/mL
same,IC50,[1],35.4 µM
same,IC50,[2],49.6 µM
same,zone of inhibition at 5000 µg/mL,[21],9 mm
same,zone of inhibition at 5000 µg/mL,[24],6 mm
same,IC50,[3],43.2 µM
same,zone of inhibition at 5000 µg/mL,[27],10 mm
same,MIC,[26],512 µg/mL
same,MIC,[6],256 µg/mL
same,IC50,[4],37.8 µM
COc1ccc(C(=O)CSC(=S)N/N=C(\C)c2cc3ccccc3o2)cc1,IC50,[1],31.9 µM
same,IC50,[2],73.3 µM
same,zone of inhibition at 5000 µg/mL,[21],5 mm
same,IC50,[3],38.4 µM
same,zone of inhibition at 5000 µg/mL,[27],8 mm
same,MIC,[26],512 µg/mL
same,MIC,[6],256 µg/mL
same,IC50,[4],46.9 µM
